Measurements from ChEMBL document CHEMBL1828541, “New aporphinoid 5-HT2A and α1A antagonists via structural manipulations of nantenine” (Bioorg Med Chem, 2011).

Assays:
Format in all cases: functional, cell-based
[1] = molecular target: T1, Alpha-1A adrenergic receptor (Homo sapiens) (UniProt P35348); experiment: Antagonist activity at human alpha1A receptor assessed as inhibition of intracellular calcium mobilization by FLIPR assay
T1 sequence (whole entry): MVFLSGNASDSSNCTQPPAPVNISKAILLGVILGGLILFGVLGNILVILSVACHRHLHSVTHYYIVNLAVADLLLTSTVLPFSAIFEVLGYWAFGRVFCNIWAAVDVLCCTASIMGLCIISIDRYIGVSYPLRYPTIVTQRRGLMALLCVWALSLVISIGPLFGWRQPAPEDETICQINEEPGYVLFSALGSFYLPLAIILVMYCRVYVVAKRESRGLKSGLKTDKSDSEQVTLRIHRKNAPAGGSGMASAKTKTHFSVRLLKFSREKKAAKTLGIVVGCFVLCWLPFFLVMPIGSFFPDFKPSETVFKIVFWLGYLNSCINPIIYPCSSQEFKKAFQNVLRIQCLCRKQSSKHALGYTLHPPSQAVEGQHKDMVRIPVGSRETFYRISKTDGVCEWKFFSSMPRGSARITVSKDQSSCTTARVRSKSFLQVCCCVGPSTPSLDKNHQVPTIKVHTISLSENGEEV
Outline: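 Human α1A-adrenergic receptor, FLIPR Tetra calcium-mobilization assay with a calcium-sensitive fluorescent dye. Ke was derived from agonist concentration-response EC50 shifts by a single antagonist concentration, using Ke = [L]/(DR-1) as for the 5-HT2A set.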

[2] = molecular target: 5-hydroxytryptamine receptor 2A (Homo sapiens) (UniProt P28223); experiment: Antagonist activity at human 5-HT2A receptor assessed as inhibition of intracellular calcium mobilization by FLIPR assay
Outline: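 FLIPR Tetra calcium-dye assay at human 5-HT2A. Compounds without intrinsic activity that inhibited the fluorescence rise to the EC80 of 5-HT by at least 50% at 10 μM went on to Ke determination. For this, an 8-point half-log 5-HT concentration-response curve was run with and without a single antagonist concentration. Ke = [L]/(DR-1), where DR = A'/A (ratio of 5-HT EC50s).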

[3] = molecular target: 5-hydroxytryptamine receptor 2A (Homo sapiens) (UniProt P28223); experiment: Agonist activity at human 5-HT2A receptor assessed as intracellular calcium mobilization at 10 uM by FLIPR assay
Outline: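 Multi-well FLIPR Tetra screen at 10 μM for intrinsic activity at human 5-HT2A receptor. Read-out is receptor-mediated mobilization of internal calcium, detected with a calcium-sensitive fluorescent dye.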

5-hydroxytryptamine receptor 2A (Homo sapiens), sequence (P28223 whole entry): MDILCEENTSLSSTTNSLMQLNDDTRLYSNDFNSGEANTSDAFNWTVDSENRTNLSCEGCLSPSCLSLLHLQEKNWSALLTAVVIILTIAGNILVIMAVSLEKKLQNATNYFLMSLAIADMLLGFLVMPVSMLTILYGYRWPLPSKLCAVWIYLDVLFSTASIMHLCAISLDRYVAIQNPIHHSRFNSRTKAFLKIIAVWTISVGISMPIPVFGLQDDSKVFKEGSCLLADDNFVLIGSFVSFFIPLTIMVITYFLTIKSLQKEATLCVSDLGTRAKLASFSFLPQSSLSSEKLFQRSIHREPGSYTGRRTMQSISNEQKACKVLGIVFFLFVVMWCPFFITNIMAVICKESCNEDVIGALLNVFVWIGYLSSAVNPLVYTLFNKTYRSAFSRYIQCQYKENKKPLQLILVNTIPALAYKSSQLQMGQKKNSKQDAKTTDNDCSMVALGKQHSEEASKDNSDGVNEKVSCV

Compound | Ke [1] [nM] | Ke [2] [nM] | Emax [3] [%]
CCC(CC)COc1c(OC)cc2c3c1-c1cc4c(cc1CC3N(C)CC2)OCO4 (centres undefined) | > 10000 | 806 | –
C=CCOc1c(OC)cc2c3c1-c1cc4c(cc1CC3N(C)CC2)OCO4 (racemic) | > 10000 | 70 | –
CCCCCCOc1c(OC)cc2c3c1-c1cc4c(cc1CC3N(C)CC2)OCO4 (racemic) | > 10000 | 71 | –
CCCCCN1CCc2cc(OC)c(OC)c3c2C1Cc1cc2c(cc1-3)OCO2 (racemic) | 720 | > 10000 | –
CCCCCOc1cc2c3c(c1OC)-c1cc4c(cc1CC3N(C)CC2)OCO4 (racemic) | 449 | > 10000 | –
CCCCN1CCc2cc(OC)c(OC)c3c2C1Cc1cc2c(cc1-3)OCO2 (racemic) | 210 | > 10000 | –
CCCCOc1cc2c3c(c1OC)-c1cc4c(cc1CC3N(C)CC2)OCO4 (racemic) | 234 | 943 | –
CCCN1CCc2cc(OC)c(OC)c3c2C1Cc1cc2c(cc1-3)OCO2 (racemic) | 38 | > 10000 | –
CCCOc1cc2c3c(c1OC)-c1cc4c(cc1CC3N(C)CC2)OCO4 (racemic) | 133 | 389 | –
CCN1CCc2cc(OC)c(OC)c3c2C1Cc1cc2c(cc1-3)OCO2 (racemic) | 26 | – | –
CCOc1cc2c3c(c1OC)-c1cc4c(cc1CC3N(C)CC2)OCO4 (racemic) | 52 | 378 | –
COc1c(Br)c2c3c(c1OC)-c1c(Br)c4c(c(Br)c1CC3N(C)CC2)OCO4 (racemic) | > 10000 | 43 | –
COc1c(Br)c2c3c(c1OC)-c1cc4c(cc1CC3N(C)CC2)OCO4 (racemic) | > 10000 | 53 | –
COc1c(OCC2CC2)cc2c3c1-c1cc4c(cc1CC3N(C)CC2)OCO4 (racemic) | 195 | 484 | –
COc1c(OCc2ccccc2)cc2c3c1-c1cc4c(cc1CC3N(C)CC2)OCO4 (racemic) | 1920 | 154 | –
COc1cc2c3c(c1OC)-c1cc4c(cc1CC3N(C)CC2)OCO4 (racemic) | 36 | – | –
COc1cc2c3c(c1OC)-c1cc4c(cc1CC3N(CC1CC1)CC2)OCO4 (racemic) | 319 | > 10000 | –
COc1cc2c3c(c1OCC(C)C)-c1cc4c(cc1CC3N(C)CC2)OCO4 (racemic) | > 10000 | 367 | –
COc1cc2c3c(c1OCC1CCC1)-c1cc4c(cc1CC3N(C)CC2)OCO4 (racemic) | > 10000 | – | 25
COc1cc2c3c(c1OCC1CCCC1)-c1cc4c(cc1CC3N(C)CC2)OCO4 (racemic) | > 10000 | – | 35
COc1cc2c3c(c1OCC1CCCCC1)-c1cc4c(cc1CC3N(C)CC2)OCO4 (racemic) | > 10000 | 1720 | –
COc1cc2c3c(c1OCCC(C)C)-c1cc4c(cc1CC3N(C)CC2)OCO4 (racemic) | > 10000 | – | 19
COc1cc2c3c(c1OCCCO)-c1cc4c(cc1CC3N(C)CC2)OCO4 (racemic) | > 10000 | 708 | –
